From ChEMBL document CHEMBL1142583, “Cytotoxic flavonol glycosides from Triplaris cumingiana” (2005)
In brackets after ≈: the same amount, converted by molar mass.

Experiments:
Type in all cases: functional
NCI-H460 = assay: Cytotoxicity against human H460 cells
Outline: (§1)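 Human cancer cell panel: MCF-7 (breast), H-460 (lung) and SF-268 (central nervous system), run by the Monks et al. protocol; adriamycin served as the reference compound.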

SF-268 = assay: Cytotoxicity against human SF-268 cells; outline: as §1
MCF7 = assay: Cytotoxicity against human MCF7 cell; outline: as §1

SMILES | GI50 (NCI-H460) [µg/mL] | GI50 (SF-268) [µg/mL] | GI50 (MCF7) [µg/mL]
O=C(OC[C@H]1O[C@@H](Oc2c(-c3ccc(O)c(O)c3)oc3cc(O)cc(O)c3c2=O)[C@H](O)[C@@H](O)[C@@H]1O)c1cc(O)c(O)c(O)c1 | > 10 | > 10 | > 10
O=C(OC[C@@H]1O[C@@H](Oc2c(-c3ccc(O)c(O)c3)oc3cc(O)cc(O)c3c2=O)[C@H](O)[C@H]1O)c1cc(O)c(O)c(O)c1 | 1.2 (≈ 2.05 µM) | 2.3 (≈ 3.92 µM) | 1.4 (≈ 2.39 µM)
O=C(OC[C@H]1O[C@@H](Oc2c(-c3ccc(O)c(O)c3)oc3cc(O)cc(O)c3c2=O)[C@H](O)[C@@H](O)[C@@H]1OC(=O)c1cc(O)c(O)c(O)c1)c1cc(O)c(O)c(O)c1 | 3 (≈ 3.9 µM) | > 10 | > 10
O=C(OC[C@@H]1O[C@@H](Oc2c(-c3ccc(O)cc3)oc3cc(O)cc(O)c3c2=O)[C@H](O)[C@H]1O)c1cc(O)c(O)c(O)c1 | > 10 | > 10 | 9 (≈ 15.8 µM)
O=c1c(O)c(-c2ccc(O[C@@H]3O[C@@H](CO)[C@H](O)[C@H]3O)c(O)c2)oc2cc(O)cc(O)c12 | 7.3 (≈ 16.8 µM) | > 10 | 9.1 (≈ 21 µM)
